The values that follow come from ChEMBL document CHEMBL2057101, “Fluorocyclines. 2. Optimization of the C-9 side-chain for antibacterial activity and oral efficacy” (J Med Chem, 2012).

The test system of one series is Streptococcus pyogenes. In words: Antibacterial activity against Streptococcus pyogenes. Format: functional. An outline of the steps:
(§1)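 MIC by broth microdilution in liquid medium per CLSI, in cation-adjusted Mueller Hinton broth made fresh and held at 4 °C before testing. Horse blood (defibrinated) added to the medium where appropriate. Runs were accepted only when the comparator antibiotics and ATCC QC strains fell within their recommended ranges.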

Series [1] deals with Streptococcus pneumoniae. In words: Antibacterial activity against Streptococcus pneumoniae SPN160. Format: functional. The essentials:
(§2)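 Broth microdilution MIC following CLSI methods in cation-adjusted Mueller Hinton broth, prepared fresh and held at 4 °C before testing. Defibrinated horse blood added to the medium where appropriate. Runs accepted when quality control ranges for comparator antibiotics and ATCC QC strains were met.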

The test system of the next series is Moraxella catarrhalis. In words: Antibacterial activity against Moraxella catarrhalis. The series is classed as functional. An outline of the steps: as §1
The subject of the next series is Acinetobacter baumannii. In words: Antibacterial activity against Acinetobacter baumannii. Format: functional. An outline of the steps:
as §1

For series [2], the system named is Staphylococcus aureus. The experiment in a line: Antibacterial activity against methicillin-resistant Staphylococcus aureus VL-137. Format: functional. An outline of the steps: as §2
For series [3], the system named is Haemophilus influenzae. In words: Antibacterial activity against Haemophilus influenzae 551. The series is classed as functional. An outline of the steps:
as §1

Series [4] has as its system Streptococcus pneumoniae. In words: Antibacterial activity against Streptococcus pneumoniae 1629 infected in immunocompetent CD-1 mouse infection model assessed as reduction in lung CFU at 30 mg/kg, po administered 5, 24 and 36 hrs post infection measured 48 hrs post treatment.
The subject of series [5] is Staphylococcus aureus. The experiment in a line: Antibacterial activity against methicillin-resistant Staphylococcus aureus VL-137 infected in neutropenic Balb/c mouse assessed as reduction in lung CFU at 10 mg/kg, iv administered 2 and 12 hrs post infection measured 24 hrs post treatment. The series is classed as functional. The essentials:
(§3)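 Female Balb/c mice (18−20 g) made neutropenic with IP cyclophosphamide, 150 and 100 mg/kg on days −4 and −1. Intranasal infection under light anesthesia. Treatment at 2 and 12 h post infection, oral 50 mg/kg/dose or IV 10 mg/kg/dose, six mice per group. At 24 h lungs were homogenized and plated on TSA (37 °C, 5% CO₂, overnight). Read-out is CFU/g lung.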

Series [6] deals with Staphylococcus aureus. The experiment in a line: Antibacterial activity against methicillin-resistant Staphylococcus aureus VL-137 infected in neutropenic Balb/c mouse assessed as reduction in lung CFU at 50 mg/kg, po administered 2 and 12 hrs post infection measured 24 hrs post treatment. The series is classed as functional. The essentials: as §3
Series [7] concerns Staphylococcus aureus. The experiment in a line: Antibacterial activity against tetracycline-resistant Staphylococcus aureus isolate SA158 expressing TetK gene. Format: functional.
Series [8] concerns Staphylococcus aureus. The experiment in a line: Antibacterial activity against tetracycline-susceptible Staphylococcus aureus ATCC 13709 Smith isolate SA100. The series is classed as functional. An outline of the steps: as §2
Series [9] in a line: Oral bioavailability in rat. Particulars: in vivo. Format: ADME, organism-based.
Series [10] has as its system Staphylococcus aureus. In words: Antibacterial activity against Staphylococcus aureus ATCC 13709 infected in CD-1 mouse assessed as increase in survival at 30 mg/kg, po administered as single dose 1 hr post infection measured after 48 hrs post infection. Format: functional. An outline of the steps:
(§4)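 Mouse septicemia screen: S. aureus grown to log phase, diluted in 5% mucin to give 90% mortality within 48 h, inoculum 1.98 × 10⁶ CFU/mouse, 0.5 mL intraperitoneal into female CD-1 mice (18−20 g). Six mice per group. Single 30 mg/kg oral gavage or 3 mg/kg IV dose 1 h post infection. Infection controls received sterile water vehicle. Survival recorded at 48 h.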

In series [11] the test system is Escherichia coli. The experiment in a line: Antibacterial activity against Escherichia coli isolate EC155 expressing tetA gene. Format: functional. An outline of the steps: as §1
A short description of series [12]: Oral bioavailability in CD1 mouse at 30 mg/kg. The series is classed as ADME, organism-based. The note with it: CD1, mouse, in vivo.
Series [13] can be described thus: Oral bioavailability in human. The series is classed as ADME, organism-based. Particulars: in vivo.
Series [14] relates to Streptococcus pneumoniae. The experiment in a line: Antibacterial activity against tetracycline-resistant Streptococcus pneumoniae isolate 160 expressing tetM gene. Format: functional.
Series [15] concerns Staphylococcus aureus. In words: Antibacterial activity against tetracycline-resistant Staphylococcus aureus isolate SA161 expressing TetM gene. Format: functional. The essentials: as §2
Series [16] has as its system Escherichia coli. The experiment in a line: Antibacterial activity against Escherichia coli ATCC 25922 isolate 107. Format: functional. The essentials:
as §1

In series [17] the test system is Staphylococcus aureus. The experiment in a line: Antibacterial activity against Staphylococcus aureus ATCC 13709 infected in po dosed CD-1 mouse assessed as increase in survival administered as single dose 1 hr post infection measured after 48 hrs post infection. Particulars: ATCC 13709, po, read-out: PD50. The series is classed as functional.
The subject of another series is Klebsiella pneumoniae. In words: Antibacterial activity against Klebsiella pneumoniae ATCC 13883. The series is classed as functional. An outline of the steps: as §1
Series [18] concerns Staphylococcus aureus. The experiment in a line: Antibacterial activity against Staphylococcus aureus ATCC 13709 infected in CD-1 mouse assessed as increase in survival at 3 mg/kg, iv administered as single dose 1 hr post infection measured after 48 hrs post infection. The series is classed as functional. An outline of the steps:
as §4

For series [19], the system named is Streptococcus pneumoniae. In words: Antibacterial activity against Streptococcus pneumoniae ATCC 49619 isolate 106. Format: functional. An outline of the steps: as §1
The subject of series [20] is Haemophilus influenzae. The experiment in a line: Antibacterial activity against Haemophilus influenzae 551 infected in immunocompetent Sprague-Dawley rat assessed as reduction in lung CFU per gram of tissue at 25 mg/kg, iv administered 5, 24 and 48 hrs post infection measured after 72 hrs. The series is classed as functional. The essentials:
(§5)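 Male Sprague-Dawley rats (175–200 g), immunocompetent, infected intratracheally with H. influenzae 551 (0.05 mL) under light anesthesia. Dosing at 5, 24 and 48 h post infection: test agent 100 mg/kg/dose orally or 25 mg/kg/dose IV; azithromycin 50 mg/kg/dose orally. Six rats per dose. Lungs removed 72 h after treatment began, homogenized, serially diluted, plated on TSA-II, incubated overnight at 37 °C in 5% CO2; CFU/g lung calculated.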

For series [21], the system named is Haemophilus influenzae. The experiment in a line: Antibacterial activity against Haemophilus influenzae 551 infected in immunocompetent Sprague-Dawley rat assessed as reduction in lung CFU per gram of tissue at 100 mg/kg, po administered 5, 24 and 48 hrs post infection measured after 72 hrs. The series is classed as functional. The essentials:
as §5

Each structure is given as a SMILES string. Converted amounts (≈) assume the structure as drawn. Bounds are passed on as bounds.

As to `C[C@H]1COc2c(N3CCN(C)CC3)c(F)cc3c(=O)c(C(=O)O)cn1c23.C[C@H]1COc2c(N3CCN(C)CC3)c(F)cc3c(=O)c(C(=O)O)cn1c23.O` [LEVOFLOXACIN], the MIC50 worked out at 0.5 µg/mL against Streptococcus pyogenes; 1 µg/mL against Streptococcus pneumoniae [1]; 0.031 µg/mL in the series with Moraxella catarrhalis; 4 µg/mL with Acinetobacter baumannii; 16 µg/mL against Staphylococcus aureus [2]; 0.016 µg/mL against Haemophilus influenzae [3]. Besides, the MIC90 was 2 µg/mL against Streptococcus pyogenes; 1 µg/mL against Streptococcus pneumoniae [1]; 0.063 µg/mL in the series on Moraxella catarrhalis; 32 µg/mL with Acinetobacter baumannii; more than 32 µg/mL in the series on Staphylococcus aureus [2]; 0.031 µg/mL against Haemophilus influenzae [3]. In addition, the MIC against Haemophilus influenzae [3] stood at 0.016 µg/mL.
In the case of `CC(=O)NC[C@H]1CN(c2ccc(N3CCOCC3)c(F)c2)C(=O)O1` [LINEZOLID], the figures for the MIC against Streptococcus pyogenes and against Haemophilus influenzae [3] were 1 µg/mL (≈ 2.96 µM) and 8 µg/mL (≈ 23.7 µM), respectively. Moreover, the MIC50 in the series on Streptococcus pyogenes came out at 1 µg/mL (≈ 2.96 µM); in the series on Streptococcus pneumoniae [1] it was 1 µg/mL (≈ 2.96 µM); in the series on Moraxella catarrhalis, 8 µg/mL (≈ 23.7 µM); in the series on Staphylococcus aureus [2], 2 µg/mL (≈ 5.93 µM); against Haemophilus influenzae [3] it was 8 µg/mL (≈ 23.7 µM). Further, the MIC90 against Streptococcus pyogenes is 2 µg/mL (≈ 5.93 µM); in the series with Streptococcus pneumoniae [1], 1 µg/mL (≈ 2.96 µM); against Moraxella catarrhalis, 8 µg/mL (≈ 23.7 µM); against Staphylococcus aureus [2], 4 µg/mL (≈ 11.9 µM); in the series on Haemophilus influenzae [3], 16 µg/mL (≈ 47.4 µM). Also, the log10CFU/g in the series with Streptococcus pneumoniae [4] amounted to 3.56; in the series on Staphylococcus aureus [5], 1.29; with Staphylococcus aureus [6], 2.46.
For the molecule `CN(C)c1cc(CNCC(C)(C)C)c(O)c2c1C[C@H]1C[C@H]3[C@H](N(C)C)C(O)=C(C(N)=O)C(=O)[C@@]3(O)C(O)=C1C2=O` [OMADACYCLINE], the MIC was 0.25 µg/mL (≈ 0.449 µM) against Staphylococcus aureus [7]; 0.5 µg/mL (≈ 0.898 µM) against Staphylococcus aureus [8]; 16 µg/mL (≈ 28.7 µM) with Escherichia coli [11]; 0.125 µg/mL (≈ 0.225 µM) in the series on Streptococcus pneumoniae [14]; 2 µg/mL (≈ 3.59 µM) against Staphylococcus aureus [15]; 2 µg/mL (≈ 3.59 µM) with Escherichia coli [16]. Also, the MIC with Klebsiella pneumoniae is 2 µg/mL (≈ 3.59 µM); in the series on Streptococcus pneumoniae [19] it was 0.031 µg/mL (≈ 0.0557 µM). Besides, the figures for the bioavailability in [9], in series [12] and in series [13] were 0.7%, 1.5% and 33%, respectively. For the same molecule, the survival at 30 mg/kg with Staphylococcus aureus [10] came out at 33%. Moreover, the ED50 in the series on Staphylococcus aureus [17] is 30.3 mg/kg. In the series on Staphylococcus aureus [18], the survival at 3 mg/kg stood at 100%.
For `CN(C)[C@@H]1C(O)=C(C(N)=O)C(=O)[C@@]2(O)C(O)=C3C(=O)c4c(O)cccc4[C@@](C)(O)[C@H]3C[C@@H]12` [TETRACYCLINE], the MIC against Staphylococcus aureus [8] was 1 µg/mL (≈ 2.25 µM); against Escherichia coli [11], more than 32 µg/mL; against Staphylococcus aureus [15], more than 32 µg/mL; against Escherichia coli [16], 2 µg/mL (≈ 4.5 µM); against Klebsiella pneumoniae, 4 µg/mL (≈ 9 µM); in the series with Streptococcus pneumoniae [19], 0.25 µg/mL (≈ 0.563 µM). Moreover, the survival at 30 mg/kg in the series on Staphylococcus aureus [10] was 100%. The bioavailability was 6.3% in series [12] and 50% in [13]. In addition, the ED50 in the series with Staphylococcus aureus [17] turned out to be 6.9 mg/kg. Also, the survival at 3 mg/kg in the series with Staphylococcus aureus [18] stood at 100%.
In the case of `CN(C)[C@@H]1C(O)=C(C(N)=O)C(=O)[C@@]2(O)C(O)=C3C(=O)c4c(O)c(NC(=O)[C@@H]5CCCN5C)cc(F)c4C[C@H]3C[C@@H]12` [TP-271], the MIC against Streptococcus pyogenes stood at 0.016 µg/mL (≈ 0.0286 µM); in the series on Streptococcus pneumoniae [1] it was 0.016 µg/mL (≈ 0.0286 µM); against Staphylococcus aureus [7], 0.13 µg/mL (≈ 0.233 µM); against Moraxella catarrhalis it was 0.016 µg/mL (≈ 0.0286 µM); with Staphylococcus aureus [8] it was 0.13 µg/mL (≈ 0.233 µM); against Escherichia coli [11], 8 µg/mL (≈ 14.3 µM). For the same molecule, the MIC in the series on Streptococcus pneumoniae [14] was 0.016 µg/mL (≈ 0.0286 µM); against Staphylococcus aureus [15], 0.25 µg/mL (≈ 0.448 µM); against Escherichia coli [16] it was 0.25 µg/mL (≈ 0.448 µM); against Klebsiella pneumoniae, 2 µg/mL (≈ 3.58 µM); against Streptococcus pneumoniae [19] it was 0.016 µg/mL (≈ 0.0286 µM). Further, the MIC50 against Streptococcus pyogenes was determined as 0.016 µg/mL (≈ 0.0286 µM); against Streptococcus pneumoniae [1], 0.016 µg/mL (≈ 0.0286 µM); in the series on Moraxella catarrhalis, 0.016 µg/mL (≈ 0.0286 µM); in the series with Acinetobacter baumannii it was 0.13 µg/mL (≈ 0.233 µM); with Staphylococcus aureus [2] it was 0.031 µg/mL (≈ 0.0555 µM); against Haemophilus influenzae [3], 0.25 µg/mL (≈ 0.448 µM). For the same molecule, the MIC90 was determined as 0.016 µg/mL (≈ 0.0286 µM) in the series on Streptococcus pyogenes; 0.016 µg/mL (≈ 0.0286 µM) against Streptococcus pneumoniae [1]; 0.016 µg/mL (≈ 0.0286 µM) in the series with Moraxella catarrhalis; 1 µg/mL (≈ 1.79 µM) in the series with Acinetobacter baumannii; 0.13 µg/mL (≈ 0.233 µM) against Staphylococcus aureus [2]; 0.5 µg/mL (≈ 0.895 µM) in the series on Haemophilus influenzae [3]. Besides, the log10CFU/g with Streptococcus pneumoniae [4] is on record as 4.75; in the series with Haemophilus influenzae [20], 4.87; in the series on Staphylococcus aureus [5], 3.03; with Staphylococcus aureus [6] it was 1.99; with Haemophilus influenzae [21], 1.77. Also, the bioavailability in series [9] turned out to be 5.7%. The survival at 30 mg/kg with Staphylococcus aureus [10] came to 100%. The survival at 3 mg/kg in the series on Staphylococcus aureus [18] stood at 100%.

What is called bioavailability is the share of a dose that reaches the circulation, judged against a reference dose that is usually intravenous. High values mean good availability, low ones poor availability.
